Test results as given in ChEMBL document CHEMBL2057172, “Investigation of 7-benzylidenenaltrexone derivatives as resistance reverser for chloroquine-resistant Plasmodium chabaudi” (Bioorg Med Chem Lett, 2012).
Calls of active or inactive are those of the source. The calls are words filed in the database; no cut-off is given here.

Assays:
[1] = tested on: Plasmodium chabaudi; experiment: Antimalarial activity against chloroquine-resistant Plasmodium chabaudi infected in mouse assessed as reversal of chloroquine-resistance at 10 mg/kg, po administered 4 days after post infection; type: functional, organism-based; design: dose 10 mg/kg
Procedure, shortened: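 Mice infected with CQ-resistant P. chabaudi. Test compounds were given perorally at 10 mg/kg, alongside CQ at 3 mg/kg given intraperitoneally. Resistance reversal was read at day 4 after infection. Groups were compared by one-way ANOVA followed by Dunnett's test.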

[2] = molecular target: T1, Glutathione reductase, putative (Plasmodium chabaudi) (UniProt A0A077YEX9); experiment: Inhibition of Plasmodium chabaudi glutathione reductase assessed as residual reduced glutathione level after 30 mins in presence of glutathione S-transferase
Procedure, shortened: (§1)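 Compounds were incubated with GSH, with or without GST, at 37 °C for 30 min. The residual GSH ratio was obtained from the absorbance of the medium.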

[3] = molecular target: T1, Glutathione reductase, putative (Plasmodium chabaudi); experiment: Inhibition of Plasmodium chabaudi glutathione reductase assessed as residual reduced glutathione level after 30 mins in absence of glutathione S-transferase; procedure, shortened: as §1

T1 sequence (A0A077YEX9 as listed by the source): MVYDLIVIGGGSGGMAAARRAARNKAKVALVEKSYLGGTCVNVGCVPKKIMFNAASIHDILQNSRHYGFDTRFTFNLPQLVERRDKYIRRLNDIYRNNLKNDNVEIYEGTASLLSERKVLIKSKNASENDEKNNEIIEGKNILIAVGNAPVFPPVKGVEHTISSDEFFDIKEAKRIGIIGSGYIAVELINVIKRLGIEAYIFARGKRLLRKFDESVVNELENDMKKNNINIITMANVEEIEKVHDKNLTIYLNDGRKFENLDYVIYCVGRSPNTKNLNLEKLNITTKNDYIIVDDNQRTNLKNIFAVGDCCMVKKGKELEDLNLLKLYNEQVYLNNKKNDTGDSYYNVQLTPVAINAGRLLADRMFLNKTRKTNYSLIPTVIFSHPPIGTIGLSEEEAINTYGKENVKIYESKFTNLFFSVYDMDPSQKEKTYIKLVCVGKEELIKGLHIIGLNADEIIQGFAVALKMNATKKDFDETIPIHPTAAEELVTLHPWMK

Row | Compound | Activity [1] | inhibition [2] | inhibition [3]
1 | O=C1/C(=C/c2ccc(F)cc2)C[C@@]2(O)[C@H]3Cc4ccc(O)c5c4[C@@]2(CCN3CC2CC2)[C@H]1O5 | Active | – | –
2 | O=C1[C@@H](Cc2ccccc2)C[C@@]2(O)[C@H]3Cc4ccc(O)c5c4[C@@]2(CCN3CC2CC2)[C@H]1O5 | – | inactive | inactive
3 | COc1ccc(/C=C2\C[C@@]3(O)[C@H]4Cc5ccc(O)c6c5[C@@]3(CCN4CC3CC3)[C@@H](O6)C2=O)cc1 | Active | – | –
4 | O=C1/C(=C/c2ccccc2)C[C@@]2(O)[C@H]3Cc4ccc(O)c5c4[C@@]2(CCN3CC2CC2)[C@H]1O5 | Active | – | –
